According to PMC10558795 (Redox Biology, 2023):
Where a name gives a salt, the structure may show the parent alone. Read-outs that look alike come from different tables or passages of the source.

Experiments:
[1] = system: NRF2 activity (NQO1-YFP signal, CDDO-activated); assay: High-throughput screen and dose response: NRF2 activity; type: cell-based, human
How it was run: (§1)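 NQO1-YFP H1299 reporter cells (YFP in NQO1 intron 1, constitutive mCherry) were seeded 1000/well in 384-well plates and cultured overnight. Primary screen: 1 μM compound in 0.1% DMSO, one well each, with CDDO 200 nM and 0.1% DMSO controls. Retests used 10-point serial dilutions from 10 µM in triplicate, with brusatol control. Imaged at 0, 24, 48, 64 h (YFP = NRF2 activity, mCherry = viability); IC₅₀ by curve fit.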

KYSE70 cells = assay: High-content cytotoxicity screen; type: cell-based, human
How it was run: (§2)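 Cells were seeded at 1200/well in 384-well plates and cultured overnight. Test compound was added at […] serial dilution from 10 µM, in triplicate, for 3 days. Controls were 0.1% DMSO (negative), 30 µM benzethonium chloride and 0.1% Triton X-100 added just before staining (positive). Cells were stained with 0.5 µg/ml Hoechst and 100 nM YOYO1, four 4× images per well. Normalized total-cell and dead-cell percentages were fitted for IC₅₀.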

KYSE180 cells = assay: High-content cytotoxicity screen; type: cell-based, human
How it was run: as §2

NQO1-YFP H1299 cells = assay: Cell viability; type: cell-based, human
How it was run: as §1

NRF2 (NRF2^WT-KYSE450) = NRF2 (NRF2^WT-KYSE450) (Homo sapiens, UniProt Q16236); assay: CHX chase analysis of NRF2 half-life in KYSE450 cells; type: cell-based; conditions: PYR 10 μM, MIT 20 nM
NRF2 (NRF2^WT-KYSE450), sequence (Q16236 whole entry): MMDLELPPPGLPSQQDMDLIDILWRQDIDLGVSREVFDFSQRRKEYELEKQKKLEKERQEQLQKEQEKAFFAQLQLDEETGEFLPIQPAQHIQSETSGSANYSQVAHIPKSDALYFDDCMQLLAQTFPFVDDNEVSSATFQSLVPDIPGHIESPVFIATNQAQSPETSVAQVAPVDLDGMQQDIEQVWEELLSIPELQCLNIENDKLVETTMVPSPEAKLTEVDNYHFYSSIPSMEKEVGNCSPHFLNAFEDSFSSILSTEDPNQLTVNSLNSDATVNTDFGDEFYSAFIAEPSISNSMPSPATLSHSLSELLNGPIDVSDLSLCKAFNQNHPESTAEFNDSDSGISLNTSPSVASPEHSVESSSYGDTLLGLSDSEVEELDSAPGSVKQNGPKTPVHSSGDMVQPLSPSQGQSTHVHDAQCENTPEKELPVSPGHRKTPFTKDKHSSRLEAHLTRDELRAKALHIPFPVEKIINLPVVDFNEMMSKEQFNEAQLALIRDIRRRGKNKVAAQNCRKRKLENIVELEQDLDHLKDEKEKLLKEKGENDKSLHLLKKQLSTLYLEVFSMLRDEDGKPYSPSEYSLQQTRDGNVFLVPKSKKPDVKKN
How it was run: (§3)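 Cells were grown in RPMI1640 GlutaMAX with 10% FBS and 1% penicillin/streptomycin at 37 °C, 5% CO₂. They were pre-incubated 4 h with test compound, then given 200 μg/ml cycloheximide to block protein synthesis. Cells were harvested at set time points after cycloheximide. Total lysates were run on SDS-PAGE and blotted for NRF2 and GAPDH, and band densities were used to calculate NRF2 half-life.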

[2] = system: NRF2 and NQO1 expression in NRF2^Mut-KYSE180 cells; assay: Western blotting of NRF2 and NQO1 expression in KYSE180 cells; type: cell-based, human
How it was run: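 NRF2-mutant KYSE180 cells (37 °C, 5% CO₂) treated with test compound; nuclear and cytosolic fractions prepared with a nuclear extraction kit. Proteins separated by SDS-PAGE onto nitrocellulose, primary antibody overnight at 4 °C, chemiluminescence on film. Bands quantified by densitometry, mean ± SD, Student's t-test.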

[3] = 90 mg/m^2, intravenous injection, cited from earlier work
NRF2 (NRF2^Mut-KYSE180) = NRF2 (NRF2^Mut-KYSE180) (Homo sapiens, UniProt Q16236, D77V); assay: CHX chase analysis of NRF2 half-life in KYSE180 cells; type: cell-based; conditions: PYR 10 μM, MIT 20 nM
NRF2 (NRF2^Mut-KYSE180), sequence (Q16236 whole entry D77V): as the sequence (Q16236 whole entry) above, with D77V counted along it
How it was run: as §3

[4] = system: NFE2L2 mRNA and NRF2 target genes; assay: qPCR of NFE2L2 mRNA and NRF2 target genes; type: cell-based, human
How it was run: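 Gene expression quantified by real-time PCR using gene-specific primers and TaqMan probes on a 96-well real-time PCR system.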

[5] = system: ABCG2 and TOP2A expression; assay: ABCG2 and TOP2A expression in KYSE70 cells; type: cell-based, human
NRF2-ARE binding = NRF2-ARE binding (Homo sapiens, UniProt Q16236, W24C); assay: ELISA-based TransAM NRF2-ARE binding assay with KYSE70 nuclear extracts
NRF2-ARE binding, sequence (Q16236 whole entry W24C): as the sequence (Q16236 whole entry) above, with W24C counted along it
How it was run: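 TransAM ELISA: nuclear extract from untreated KYSE70 cells (20 μg/well) added to wells containing ARE oligonucleotide. Test compound, competitor or mutated competitor added, then 1 h incubation with mild agitation and washing. Anti-NRF2 antibody 1 h, then HRP-conjugated secondary antibody and substrate; A450nm read.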

[6] = system: human NRF2 target genes in KYSE70 cells; assay: RNAseq of KYSE70 cells; type: cell-based; conditions: PYR 10 μM for 72 h, MIT 20 nM for 72 h
How it was run: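 Total RNA from treated and control cells made into Illumina libraries and sequenced (150 bp). Reads aligned to hg38 with RefSeq annotation and counted per gene; DEGs called by fold-change cut-off and corrected p-values. Gene set enrichment analysis performed; overall NRF2 target-gene mRNA level calculated on natural log scale.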

global translation = assay: Protein synthesis assay; type: cell-based, human; conditions: KYSE70; PYR 10 μM, MIT 20 nM; CHX positive control
How it was run: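 KYSE70 cells (37 °C, 5% CO₂) seeded at 2000 cells/well in 96-well plates; exposed to test compound or cycloheximide (positive control) in triplicate. Global translation measured with a commercial protein synthesis assay kit per manufacturer's protocol; cells imaged on a high-content imager.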

[7] = system: NRF2 and NQO1 expression in NRF2^Mut-KYSE70 cells; assay: Western blotting of NRF2 and NQO1 expression in KYSE70 cells; type: cell-based, human
How it was run: (§4)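 Nuclear and cytosolic fractions prepared with an extraction kit, or whole-cell lysates in RIPA buffer. Proteins separated by SDS-PAGE, transferred to nitrocellulose, blocked and probed with primary antibody overnight at 4 °C. Chemiluminescence detected on film and quantified by densitometry; band data as mean ± SD, Student's t-test.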

[8] = system: NRF2 expression in NRF2^WT-KYSE450 cells; assay: NRF2 expression in KYSE450 cells; type: cell-based, human
How it was run: as §4

[9] = read-out: NRF2 inhibition (IC50), H1299-NQO1-YFP cells, CDDO-activated YFP signal
[10] = read-out: Cell death (IC50), KYSE70, 3 days
[11] = read-out: Cell proliferation (IC50), KYSE70, 3 days
[12] = read-out: Cell death (IC50), KYSE180, 3 days
[13] = read-out: Cell proliferation (IC50), KYSE180, 3 days
[14] = read-out: Cell viability (IC50), H1299-NQO1-YFP cells
[15] = Homo sapiens, NCI-H1299, read-out: NRF2 inhibition (IC50, μM)
[16] = Homo sapiens, KYSE-70, 72 h, read-out: Cell proliferation (IC50, μM)
[17] = Homo sapiens, KYSE-180, 72 h, read-out: Cell proliferation (IC50, μM)
[18] = Homo sapiens, NCI-H1299, read-out: Cell viability (IC50, μM)
[19] = Homo sapiens, KYSE-70, 72 h, read-out: Cell death (IC50, μM)

CC(C)NC[C@H](O)c1ccc(O)c(O)c1 [Isoproterenol bitratrate]
IC50 [1, 9]: 0.43 µM
IC50 (KYSE70 cells; [10]): > 10 µM
IC50 (KYSE70 cells; [11]): 4.9 µM
IC50 (KYSE180 cells; [12]): > 10 µM
IC50 (KYSE180 cells; [13]): > 10 µM
IC50 (NQO1-YFP H1299 cells; [14]): > 10 µM

CCC(NC(C)C)C(O)c1ccc(O)c(O)c1 (stereo not shown) [Isoetharine mesylate]
IC50 [1, 15]: 0.49 µM
IC50 (KYSE70 cells; [16]): > 10 µM
IC50 (KYSE180 cells; [17]): > 10 µM
IC50 (NQO1-YFP H1299 cells; [18]): > 10 µM

CC(C)NCC(O)c1ccc(O)c(O)c1 (stereo not shown) [Isoproterenol hydrochloride]
IC50 [1, 15]: 0.84 µM
IC50 (KYSE70 cells; [19]): > 10 µM
IC50 (KYSE70 cells; [16]): 5.2 µM
IC50 (KYSE180 cells; [17]): > 10 µM
IC50 (NQO1-YFP H1299 cells; [18]): > 10 µM

O=C1c2c(O)ccc(O)c2C(=O)c2c(NCCNCCO)ccc(NCCNCCO)c21 [MIT, mitoxantrone dihydrochloride]
Effect on NRF2 half-life (NRF2 (NRF2^WT-KYSE450)): not changed
Expression of nuclear NRF2 and cytoplasmic NQO1 [2]: inhibited the expression of nuclear NRF2 and cytoplasmic NQO1 in a dose- and time-dependent manner
IC50 [1, 15]: 0.035 µM
Cmax in the plasma [3]: 6430 ± 2430 ng/mL
Cmax ([3]; read-out: Cmax in the plasma): 12.4 ± 4.7 µM
Effect on NRF2 half-life (NRF2 (NRF2^Mut-KYSE180)): shortened NRF2 half-life
NFE2L2 mRNA and NRF2 target genes (AKR1B10, AKR1C2, AKR1C3, PGD, SLC7A11, TKT) by qPCR [4]: downregulation
IC50 (KYSE70 cells; [19]): 0.00324 µM
IC50 (KYSE70 cells; [16]): 0.00584 µM
ABCG2 and TOP2A expression [5]: increased
NRF2-ARE binding activity (NRF2-ARE binding): did not observe any changes
Overall mRNA expression level of human NRF2 target genes [6]: significantly reduced
Global translation (global translation): Neither PYR (10 μM) nor MIT (20 nM) inhibited global translation
Expression of nuclear NRF2 and cytoplasmic NQO1 ([7]; KYSE70 cells): inhibited the expression of nuclear NRF2 and cytoplasmic NQO1 in a dose- and time-dependent manner
IC50 (KYSE180 cells; Homo sapiens, KYSE-180, 72 h, read-out: Cell death (IC50, μM)): 0.00522 µM
IC50 (KYSE180 cells; [17]): 0.00457 µM
IC50 (NQO1-YFP H1299 cells; [18]): > 10 µM

CN1CC[C@@]2(C)c3cc(O)ccc3N(C)[C@@H]12 [Eseroline fumarate]
IC50 [1, 9]: 0.26 µM
IC50 (KYSE70 cells; [10]): > 10 µM
IC50 (KYSE70 cells; [11]): 10 µM
IC50 (KYSE180 cells; [12]): > 10 µM
IC50 (KYSE180 cells; [13]): > 10 µM
IC50 (NQO1-YFP H1299 cells; [14]): > 10 µM

Nc1nc(N)c2nc(-c3ccccc3)c(N)nc2n1 [Triamterene]
IC50 [1, 15]: 0.72 µM
IC50 (KYSE70 cells; [19]): > 10 µM
IC50 (KYSE70 cells; [16]): 7.7 µM
IC50 (KYSE180 cells; [17]): > 10 µM
IC50 (NQO1-YFP H1299 cells; [18]): 3.7 µM

CN(Cc1cnc2nc(N)nc(N)c2n1)c1ccc(C(=O)N[C@@H](CCC(=O)O)C(=O)O)cc1 [MTX, methotrexate]
NRF2 expression [8]: significantly inhibited NRF2 expression
NRF2 expression ([7]; NRF2^Mut-KYSE70 cells): significantly inhibited NRF2 expression

CCOc1ccc2c(c1)C(C)=CC(C)(C)N2 [Ethoxyquin]
IC50 [1, 15]: 0.29 µM
IC50 (KYSE70 cells; [16]): > 10 µM
IC50 (KYSE180 cells; [17]): > 10 µM
IC50 (NQO1-YFP H1299 cells; [18]): > 10 µM
